Values belong to the compound of their own block, whether it stands above or below them.
Key:
[1] = Half life in rat; assay type: ADME, organism-based; details: in vivo
[2] = Oral bioavailability in rat; assay type: ADME, organism-based; details: in vivo
[3] = target: Voltage-gated inwardly rectifying potassium channel KCNH2 (Homo sapiens, UniProt Q12809); assay: Inhibition of human ERG
[4] = AUC in rat at 2 mg/kg, po; assay type: ADME, organism-based; parameters: dose 2 mg/kg, route oral; details: plasma
Procedure, shortened: (§1)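 Pharmacokinetic parameters derived by noncompartmental analysis.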

[5] = Plasma clearance in rat at 1 mg/kg, iv or 2 mg/kg, po; assay type: ADME, organism-based; procedure, shortened: as §1
[6] = Oral bioavailability in rat at 2 mg/kg; assay type: ADME, organism-based; details: in vivo; procedure, shortened: as §1
[7] = Cmax in rat at 1 mg/kg, iv or 2 mg/kg, po; assay type: ADME, organism-based; details: in vivo; procedure, shortened: as §1
[8] = Half life in rat at 1 mg/kg, iv or 2 mg/kg, po; assay type: ADME, organism-based; details: in vivo; procedure, shortened: as §1
Canis familiaris = assay: AUC in dog at 0.5 mg/kg, po; assay type: ADME, organism-based, Canis lupus familiaris, Plasma; parameters: dose 0.5 mg/kg, route oral; details: in vivo; procedure, shortened: as §1
[9] = Cmax in dog at 0.5 mg/kg, po; assay type: ADME, organism-based, Canis lupus familiaris; parameters: dose 0.5 mg/kg, route oral; details: in vivo; procedure, shortened: as §1
[10] = Half life in dog at 0.5 mg/kg, po; assay type: ADME, organism-based, Canis lupus familiaris; parameters: dose 0.5 mg/kg, route oral; details: in vivo; procedure, shortened: as §1
[11] = Oral bioavailability in dog at 0.5 mg/kg; assay type: ADME, organism-based, Canis lupus familiaris; details: in vivo; procedure, shortened: as §1
[12] = AUC in rhesus monkey at 2 mg/kg, po; assay type: ADME, organism-based, Macaca mulatta; parameters: dose 2 mg/kg, route oral; details: plasma; procedure, shortened: as §1
[13] = Plasma clearance in rhesus monkey at 1 mg/kg, iv or 2 mg/kg, po; assay type: ADME, organism-based, Macaca mulatta; procedure, shortened: as §1
[14] = Cmax in rhesus monkey at 1 mg/kg, iv or 2 mg/kg, po; assay type: ADME, organism-based, Macaca mulatta; details: in vivo; procedure, shortened: as §1
[15] = Half life in rhesus monkey at 1 mg/kg, iv or 2 mg/kg, po; assay type: ADME, organism-based, Macaca mulatta; details: in vivo; procedure, shortened: as §1
[16] = Oral bioavailability in rhesus monkey at 2 mg/kg; assay type: ADME, organism-based, Macaca mulatta; details: in vivo; procedure, shortened: as §1
Mus musculus [17] = assay: Reduction in glucose excursion in mouse at 0.03 mg/kg, po administered 60 mins prior to dextrose challenge by oral glucose tolerance test; assay type: functional; parameters: scale not given: the % may be the effect or the level left
Procedure, shortened: (§2)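 Single oral dose given 60 min before an oral dextrose challenge. Blood glucose was monitored, and glucose excursion was expressed as percent reduction relative to vehicle-dosed controls.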

Dipeptidyl peptidase 8 = Dipeptidyl peptidase 8 (Homo sapiens, UniProt Q6V1X1); assay: Inhibition of human DPP8
Mus musculus [18] = assay: Reduction in glucose excursion in mouse at 0.1 mg/kg, po administered 60 mins prior to dextrose challenge by oral glucose tolerance test; assay type: functional; parameters: scale not given: the % may be the effect or the level left; procedure, shortened: as §2
[19] = Plasma clearance in rat; assay type: ADME, organism-based
Dipeptidyl peptidase 9 = Dipeptidyl peptidase 9 (Homo sapiens, UniProt Q86TI2); assay: Inhibition of human DPP9
Chain of Dipeptidyl peptidase 9 (Q86TI2 whole entry): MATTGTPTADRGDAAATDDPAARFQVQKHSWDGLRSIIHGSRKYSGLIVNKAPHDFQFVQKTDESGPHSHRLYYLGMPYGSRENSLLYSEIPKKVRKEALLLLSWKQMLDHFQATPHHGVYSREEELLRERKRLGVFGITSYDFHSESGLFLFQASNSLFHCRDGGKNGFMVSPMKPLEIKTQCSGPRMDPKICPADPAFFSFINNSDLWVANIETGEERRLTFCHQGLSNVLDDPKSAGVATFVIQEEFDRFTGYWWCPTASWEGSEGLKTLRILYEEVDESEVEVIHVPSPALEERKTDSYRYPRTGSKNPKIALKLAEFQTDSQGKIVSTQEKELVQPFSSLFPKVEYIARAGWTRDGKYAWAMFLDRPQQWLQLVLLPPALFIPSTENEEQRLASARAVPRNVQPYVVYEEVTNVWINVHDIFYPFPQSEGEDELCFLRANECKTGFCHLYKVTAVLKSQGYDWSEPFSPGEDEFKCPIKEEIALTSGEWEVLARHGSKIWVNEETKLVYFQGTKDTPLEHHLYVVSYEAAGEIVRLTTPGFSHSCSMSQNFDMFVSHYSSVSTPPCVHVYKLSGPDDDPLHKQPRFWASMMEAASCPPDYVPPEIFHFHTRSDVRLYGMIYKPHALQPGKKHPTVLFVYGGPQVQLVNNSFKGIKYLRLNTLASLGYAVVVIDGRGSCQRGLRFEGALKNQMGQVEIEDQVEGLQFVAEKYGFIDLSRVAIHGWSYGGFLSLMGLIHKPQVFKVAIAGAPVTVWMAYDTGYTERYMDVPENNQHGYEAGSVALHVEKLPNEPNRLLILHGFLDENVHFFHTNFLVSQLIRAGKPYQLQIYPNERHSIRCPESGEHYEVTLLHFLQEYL

Chain of Dipeptidyl peptidase 8 (Q6V1X1 whole entry): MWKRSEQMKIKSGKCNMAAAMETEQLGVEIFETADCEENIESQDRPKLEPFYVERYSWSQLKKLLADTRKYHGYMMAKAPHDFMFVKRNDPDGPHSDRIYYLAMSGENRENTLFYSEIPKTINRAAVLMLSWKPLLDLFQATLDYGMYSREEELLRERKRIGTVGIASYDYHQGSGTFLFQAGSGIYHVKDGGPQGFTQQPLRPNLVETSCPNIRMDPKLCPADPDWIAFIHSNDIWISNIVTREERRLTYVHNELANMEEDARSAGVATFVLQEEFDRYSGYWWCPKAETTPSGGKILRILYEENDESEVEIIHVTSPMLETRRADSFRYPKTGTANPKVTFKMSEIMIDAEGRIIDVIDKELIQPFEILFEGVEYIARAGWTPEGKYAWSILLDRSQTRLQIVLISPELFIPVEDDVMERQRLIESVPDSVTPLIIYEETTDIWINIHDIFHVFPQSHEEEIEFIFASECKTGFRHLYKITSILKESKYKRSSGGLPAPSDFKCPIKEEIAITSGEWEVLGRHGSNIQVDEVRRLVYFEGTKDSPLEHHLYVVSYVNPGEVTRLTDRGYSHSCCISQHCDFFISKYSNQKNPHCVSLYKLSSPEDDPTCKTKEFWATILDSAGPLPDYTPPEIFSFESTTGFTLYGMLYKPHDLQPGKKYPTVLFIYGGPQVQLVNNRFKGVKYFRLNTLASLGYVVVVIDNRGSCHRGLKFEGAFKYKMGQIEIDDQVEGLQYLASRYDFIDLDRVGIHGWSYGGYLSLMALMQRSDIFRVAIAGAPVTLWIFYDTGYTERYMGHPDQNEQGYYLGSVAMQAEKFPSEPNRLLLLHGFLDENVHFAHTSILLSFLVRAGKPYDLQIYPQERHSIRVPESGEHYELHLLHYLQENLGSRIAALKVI
Chain of Voltage-gated inwardly rectifying potassium channel KCNH2 (Q12809 whole entry): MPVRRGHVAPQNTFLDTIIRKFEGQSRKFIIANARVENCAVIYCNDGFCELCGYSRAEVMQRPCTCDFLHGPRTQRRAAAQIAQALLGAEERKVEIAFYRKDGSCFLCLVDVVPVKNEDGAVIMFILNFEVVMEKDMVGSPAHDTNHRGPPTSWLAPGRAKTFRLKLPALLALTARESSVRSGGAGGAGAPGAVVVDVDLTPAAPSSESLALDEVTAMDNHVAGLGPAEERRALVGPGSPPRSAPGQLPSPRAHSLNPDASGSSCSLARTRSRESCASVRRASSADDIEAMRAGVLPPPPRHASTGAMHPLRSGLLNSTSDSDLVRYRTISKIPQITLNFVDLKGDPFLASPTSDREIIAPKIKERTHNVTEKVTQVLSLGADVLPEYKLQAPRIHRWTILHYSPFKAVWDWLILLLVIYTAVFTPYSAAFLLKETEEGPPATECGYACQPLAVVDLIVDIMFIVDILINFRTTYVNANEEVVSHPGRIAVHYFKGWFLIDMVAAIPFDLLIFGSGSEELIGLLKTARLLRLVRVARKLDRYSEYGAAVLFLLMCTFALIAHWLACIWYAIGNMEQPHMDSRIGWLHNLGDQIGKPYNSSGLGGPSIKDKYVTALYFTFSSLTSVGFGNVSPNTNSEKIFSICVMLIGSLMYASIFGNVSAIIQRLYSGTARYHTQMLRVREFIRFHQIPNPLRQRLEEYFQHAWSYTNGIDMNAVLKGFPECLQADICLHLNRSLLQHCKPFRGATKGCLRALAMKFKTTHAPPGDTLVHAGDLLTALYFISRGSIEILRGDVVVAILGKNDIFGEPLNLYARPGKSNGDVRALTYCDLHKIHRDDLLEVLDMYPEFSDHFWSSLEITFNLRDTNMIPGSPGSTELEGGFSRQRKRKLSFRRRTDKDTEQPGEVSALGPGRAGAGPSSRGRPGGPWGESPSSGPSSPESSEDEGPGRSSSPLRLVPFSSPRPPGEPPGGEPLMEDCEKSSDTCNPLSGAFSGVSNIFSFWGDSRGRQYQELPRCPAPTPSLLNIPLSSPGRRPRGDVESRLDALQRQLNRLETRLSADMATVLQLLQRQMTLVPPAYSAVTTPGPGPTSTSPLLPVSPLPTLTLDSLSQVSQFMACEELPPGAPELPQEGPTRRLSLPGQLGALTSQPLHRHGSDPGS

half-life [1]: 0.54 h
bioavailability [2]: 31%
SMILES: CN(C)C(=O)[C@@H]([C@H]1CC[C@H](c2cccc3ncnn32)CC1)[C@H](N)C(=O)N1CC[C@H](F)C1

AUC [4]: 4.4 µM·h
clearance [5]: 5.3 mL/min/kg
bioavailability [6]: 63%
Cmax [7]: 3.3 µM
half-life [8]: 4.1 h
AUC (Canis familiaris): 46 µM·h
Cmax [9]: 16 µM
half-life [10]: 3.9 h
bioavailability [11]: 100%
AUC [12]: 6.5 µM·h
clearance [13]: 5.6 mL/min/kg
Cmax [14]: 2.8 µM
half-life [15]: 4.1 h
bioavailability [16]: 97%
SMILES: CN(C)C(=O)[C@@H]([C@H]1CC[C@H](c2ccc3ncnn3c2)CC1)[C@H](N)C(=O)N1CCC(F)(F)C1
IC50 [3]: > 90 µM
Activity (Mus musculus [17]): 23%

clearance [5]: 7 mL/min/kg
SMILES: CN(C)C(=O)[C@@H](c1ccc(-c2ccc3ncnn3c2)cc1)[C@H](N)C(=O)N1CC[C@H](F)C1

IC50 (Dipeptidyl peptidase 8): > 100 µM
SMILES: COc1cc([C@H]2CC[C@H]([C@H](C(=O)N(C)C)[C@H](N)C(=O)N3CCC(F)(F)C3)CC2)nc(OC)n1

clearance [5]: 4.8 mL/min/kg
SMILES: CN(C)C(=O)[C@@H](c1ccc(-c2ccc(F)cc2)cc1)[C@H](N)C(=O)N1CC[C@H](F)C1
Activity (Mus musculus [18]): 21%

half-life [1]: 2.9 h
bioavailability [2]: 98%
clearance [19]: 40 mL/min/kg
SMILES: CN(C)C(=O)[C@@H]([C@H]1CC[C@H](c2cccc3ncnn32)CC1)[C@H](N)C(=O)N1CCC(F)(F)C1

clearance [5]: 8.6 mL/min/kg
bioavailability [6]: 85%
SMILES: C[C@@H](c1ccc(-c2ccc(F)cc2)cc1)[C@H](N)C(=O)N1CC[C@H](F)C1

IC50 (Dipeptidyl peptidase 8): > 100 µM
SMILES: COc1cc([C@H]2CC[C@@H]([C@H](C(=O)N(C)C)[C@H](N)C(=O)N3CCC(F)(F)C3)CC2)nc(OC)n1

IC50 (Dipeptidyl peptidase 9): > 100 µM
clearance [5]: 42 mL/min/kg
bioavailability [6]: 56%
SMILES: CC(=O)N[C@H]1CC[C@H]([C@H](C)[C@H](N)C(=O)N2CC[C@H](F)C2)CC1
IC50 [3]: > 100 µM
Activity (Mus musculus [18]): 26%
